{"data": "Results collected from several papers", "RPS6KA6 N-terminal kinase domain": "Ribosomal protein S6 kinase alpha-6, N-terminal kinase domain (RPS6KA6, Homo sapiens, UniProt Q9UK32)", "RPS6KA6 C-terminal kinase domain": "Ribosomal protein S6 kinase alpha-6, C-terminal kinase domain (RPS6KA6, Homo sapiens, UniProt Q9UK32)", "RPS6KA6": "Ribosomal protein S6 kinase alpha-6 (RPS6KA6, Homo sapiens, UniProt Q9UK32)", "note": "Compare with care: the assays were run in different laboratories."}
{"Structure (SMILES)": "F[C@@H]1CCN(c2nccc(-c3cnn4ncccc34)n2)C1", "target": "RPS6KA6 N-terminal kinase domain", "effect on": "binding", "method": "competition with immobilised ligand", "concentration": "1 µM", "measurement": "remaining binding", "result": "82%"}
{"Structure (SMILES)": "Cc1nc(C2CCN(C(=O)c3ccc(OC(F)(F)F)cc3N)CC2)c2ncc(N3CCN(C)CC3)cc2n1", "target": "RPS6KA6 C-terminal kinase domain", "effect on": "cell-free assay", "method": "competition with immobilised ligand", "concentration": "1 µM", "measurement": "remaining binding", "result": "100%"}
{"Structure (SMILES)": "N#CC1c2c([nH]c3c(Cl)c(Cl)ccc23)C(=O)NC12CCCCC2 (racemic)", "target": "RPS6KA6", "effect on": "thermal stability", "method": "DSF", "concentration": "10 µM", "measurement": "ΔTm", "result": "1.6 °C"}
{"Structure (SMILES)": "CCC(=N\\O)/C(C)=C/c1ccc(F)cc1", "target": "RPS6KA6 C-terminal kinase domain", "effect on": "cell-free assay", "method": "competition with immobilised ligand", "concentration": "1 µM", "measurement": "remaining binding", "result": "94%"}
{"Structure (SMILES)": "CC(C)(O)[C@H]1CC[C@H](Nc2ccc3ncc(-c4cccc(C(F)(F)F)c4)n3n2)CC1", "target": "RPS6KA6", "effect on": "enzyme activity", "action": "inhibitor", "concentration": "1 µM", "measurement": "remaining activity", "result": "91.7%"}
{"Structure (SMILES)": "Nc1ncnc2occ(-c3ccc(NC(=O)Nc4cc(C(F)(F)F)ccc4F)cc3)c12", "target": "RPS6KA6 N-terminal kinase domain", "effect on": "cell-free assay", "action": "inhibitor", "concentration": "20 µM", "measurement": "remaining signal", "result": "5.5%"}
{"Structure (SMILES)": "CC1(C)NC(=O)c2[nH]c3c(Cl)c(Cl)ccc3c2C1C#N (centres unmarked)", "target": "RPS6KA6", "effect on": "thermal stability", "method": "DSF", "concentration": "10 µM", "measurement": "ΔTm", "result": "2.2 °C"}
{"Structure (SMILES)": "CN(CCCC(F)(F)F)c1nccc(-c2cnn3ncccc23)n1", "target": "RPS6KA6 C-terminal kinase domain", "effect on": "binding", "method": "competition with immobilised ligand", "concentration": "1 µM", "measurement": "remaining binding", "result": "100%"}
{"Structure (SMILES)": "C[C@H](NC(=O)c1cnc2n1[C@](C)(Cc1ccc(C#N)cc1)C(=O)N2c1cc(Cl)c(F)c(Cl)c1)C(=O)NC1(c2ccccn2)CC1", "target": "RPS6KA6 N-terminal kinase domain", "effect on": "cell-free assay", "method": "competition with immobilised ligand", "concentration": "1 µM", "measurement": "remaining binding", "result": "91%"}
{"Structure (SMILES)": "CC/C(=N\\NC(=O)NCc1cccc(O)c1)c1ccc(O)c(C)c1O", "target": "RPS6KA6", "effect on": "enzyme activity", "action": "inhibitor", "concentration": "0.1 µM", "measurement": "inhibition", "result": "66.4%"}
{"Structure (SMILES)": "CN1CC(Oc2cnc(C#N)cc2-c2ccn3nc(NC(=O)C4CC4)cc3c2)C1", "target": "RPS6KA6", "effect on": "enzyme activity", "action": "inhibitor", "concentration": "1 µM", "measurement": "inhibition", "result": "-4%"}
{"Structure (SMILES)": "Cc1ccc(C(=O)Nc2ccc(CN3CCN(C)CC3)c(C(F)(F)F)c2)cc1C#Cc1cnc2cccnn12", "target": "RPS6KA6", "effect on": "enzyme activity", "action": "inhibitor", "concentration": "23.5 nM", "measurement": "activity vs control", "result": "84%"}
{"Structure (SMILES)": "C[C@@H]1CCN(c2nccc(-c3cnn4ncccc34)n2)C1", "target": "RPS6KA6 C-terminal kinase domain", "effect on": "binding", "method": "competition with immobilised ligand", "concentration": "1 µM", "measurement": "remaining binding", "result": "66%"}
{"Structure (SMILES)": "COc1ccc(COc2ccc(Cc3cnc(N)nc3N)cc2OC)cc1", "target": "RPS6KA6", "effect on": "cell-free assay", "concentration": "0.5 µM", "measurement": "remaining signal", "result": "101%"}
{"Structure (SMILES)": "Cc1ccc(NC(=O)c2ccc(C)c(C(F)(F)F)c2)cc1C#Cc1nn(C2CCC(O)CC2)c2ncnc(N)c12 (centres unmarked)", "target": "RPS6KA6", "effect on": "cell-free assay", "concentration": "10 µM", "measurement": "remaining signal", "result": "44%"}
{"Structure (SMILES)": "Cn1c2c(c3ccc(Cl)c(Cl)c31)C(C#N)C1(CCOCC1)NC2=O (centres unmarked)", "target": "RPS6KA6", "effect on": "thermal stability", "method": "DSF", "concentration": "10 µM", "measurement": "ΔTm", "result": "0.1 °C"}
{"Structure (SMILES)": "C[S+]([O-])c1ccc(-c2nc(-c3ccncc3)c(-c3ccc(F)cc3)[nH]2)cc1 (centres unmarked)", "target": "RPS6KA6", "effect on": "cell-free assay", "concentration": "0.5 µM", "measurement": "remaining signal", "result": "110%"}
{"Structure (SMILES)": "Cn1cc(Cl)c2c(Oc3c(F)cc(Nc4cc(Cl)nc(N)n4)cc3F)ccnc21", "target": "RPS6KA6 C-terminal kinase domain", "effect on": "cell-free assay", "method": "competition with immobilised ligand", "concentration": "0.1 µM", "measurement": "remaining binding", "result": "100%"}
{"Structure (SMILES)": "COc1cc(Cl)c(C(=O)N[C@@H](CN[C@H]2CC[C@@H](N)CC2)Cc2ccc(C#N)cc2)cc1-c1ccc(CN[C@H](C)c2ccc(C)cc2)o1", "target": "RPS6KA6", "effect on": "enzyme activity", "action": "inhibitor", "concentration": "1 µM", "measurement": "remaining activity", "result": "97%"}
{"Structure (SMILES)": "Cc1ccc(C(=O)NCc2ccsc2)cc1C#Cc1cn(C(C)C)c2ncnc(N)c12", "target": "RPS6KA6", "effect on": "enzyme activity", "action": "inhibitor", "concentration": "1 µM", "measurement": "activity vs control", "result": "71%"}
{"Structure (SMILES)": "Cc1ccc(Nc2nccc(N(C)c3ccc4c(C)n(C)nc4c3)n2)cc1S(N)(=O)=O", "target": "RPS6KA6", "effect on": "enzyme activity", "action": "inhibitor", "concentration": "0.5 µM", "measurement": "remaining activity", "result": "96.8%"}
{"Structure (SMILES)": "Cc1sc(C(=O)NC2COC2)cc1-n1cc(NC(=O)Nc2c(F)cccc2Cl)cn1", "target": "RPS6KA6", "effect on": "enzyme activity", "action": "inhibitor", "concentration": "10 µM", "measurement": "remaining activity", "result": "116%"}
{"Structure (SMILES)": "Cn1c2c(c3ccc(Cl)c(Cl)c31)C(C#N)C1(CCCCC1)NC2=O (racemic)", "target": "RPS6KA6", "effect on": "thermal stability", "method": "DSF", "concentration": "10 µM", "measurement": "ΔTm", "result": "0 °C"}
{"Structure (SMILES)": "c1cnn2ncc(-c3ccnc(N4CCC45COC5)n3)c2c1", "target": "RPS6KA6 N-terminal kinase domain", "effect on": "binding", "method": "competition with immobilised ligand", "concentration": "1 µM", "measurement": "remaining binding", "result": "58%"}
{"Structure (SMILES)": "O=C1Nc2ccc(Cl)cc2C1=Cc1cc(Cl)c(O)c(Cl)c1", "target": "RPS6KA6", "effect on": "cell-free assay", "concentration": "0.5 µM", "measurement": "remaining signal", "result": "78.5%"}
{"Structure (SMILES)": "CC(C)(C)c1nc(-c2cccc(NS(=O)(=O)c3c(F)cccc3F)c2F)c(-c2ccnc(N)n2)s1", "target": "RPS6KA6", "effect on": "enzyme activity", "action": "inhibitor", "method": "radiometric", "concentration": "1 µM", "measurement": "remaining activity", "result": "98%"}
{"Structure (SMILES)": "C[C@@H]1CCN(C(=O)CC#N)C[C@@H]1N(C)c1ncnc2[nH]ccc12", "target": "RPS6KA6", "effect on": "cell-free assay", "action": "inhibitor", "concentration": "0.5 µM", "measurement": "remaining signal", "result": "98.1%"}
{"Structure (SMILES)": "COc1ccc2c(c1)O[C@H](c1ccc(OC)c(OC)c1)C[C@@H]2NC(=O)C1(c2ccc3c(c2)OC(F)(F)O3)CC1", "target": "RPS6KA6 C-terminal kinase domain", "effect on": "cell-free assay", "method": "competition with immobilised ligand", "concentration": "1 µM", "measurement": "remaining binding", "result": "91%"}
{"Structure (SMILES)": "COc1cc2ncnc(Nc3ccc(Oc4ccccc4)cc3C)c2cc1OC", "target": "RPS6KA6", "effect on": "enzyme activity", "action": "inhibitor", "concentration": "1 µM", "measurement": "inhibition", "result": "7%"}
{"Structure (SMILES)": "CO[C@H]1CC[C@H](CNc2ccc(S(=O)(=O)NC(=O)c3ccc(N4CCN(CC5=C(c6ccc(Cl)cc6)CC(C)(C)CC5)CC4)cc3Oc3cnc4[nH]ccc4c3)cc2[N+](=O)[O-])CC1", "target": "RPS6KA6 C-terminal kinase domain", "effect on": "cell-free assay", "method": "competition with immobilised ligand", "concentration": "1 µM", "measurement": "remaining binding", "result": "81%"}
{"Structure (SMILES)": "CNC(=O)c1cc(Oc2ccc(NC(=O)Nc3ccc(Cl)c(C(F)(F)F)c3)cc2)ccn1", "target": "RPS6KA6", "effect on": "enzyme activity", "action": "inhibitor", "concentration": "10 µM", "measurement": "inhibition", "result": "-16%"}
{"Structure (SMILES)": "O=C(O)[C@H]1[C@H](Cn2nnc3ccccc3c2=O)CC[C@@H]1C(=O)c1ccc(OCCC2CCOCC2)cc1", "target": "RPS6KA6 N-terminal kinase domain", "effect on": "cell-free assay", "method": "competition with immobilised ligand", "concentration": "1 µM", "measurement": "remaining binding", "result": "86%"}
{"Structure (SMILES)": "O=C1NC(=O)c2cc(Nc3ccc(F)cc3)c(Nc3ccc(F)cc3)cc21", "target": "RPS6KA6", "effect on": "cell-free assay", "concentration": "0.5 µM", "measurement": "remaining signal", "result": "97.4%"}
{"Structure (SMILES)": "N[C@@H]1CCN(c2nccc(-c3cnn4ncccc34)n2)C1", "target": "RPS6KA6 C-terminal kinase domain", "effect on": "binding", "method": "competition with immobilised ligand", "concentration": "1 µM", "measurement": "remaining binding", "result": "100%"}
{"Structure (SMILES)": "O=C(NS(=O)(=O)c1ccc(NCC2CCOCC2)c([N+](=O)[O-])c1)c1ccc(N2CCN(Cc3ccc(C(F)(F)F)cc3-c3ccc(Cl)cc3)CC2)cc1Oc1cnc2[nH]ccc2c1", "target": "RPS6KA6 N-terminal kinase domain", "effect on": "cell-free assay", "method": "competition with immobilised ligand", "concentration": "1 µM", "measurement": "remaining binding", "result": "100%"}
